From ChEMBL document CHEMBL3808328, “Caged xanthones: Potent inhibitors of global predominant MRSA USA300” (Bioorg Med Chem Lett, 2016) come the findings set out here.

Molecules are shown by their SMILES. Values after ≈ are worked out from the molar mass of the structure shown.

For orientation: IC50 means the midpoint of a concentration-inhibition curve. In general, MIC refers to the smallest concentration in the dilution series that meets the test's criterion for growth inhibition. A word on the MBC: it is the smallest concentration meeting the test's criterion for killing.

In experiment [1] the test system is Staphylococcus aureus. In words: Antibacterial activity against methicillin-susceptible Staphylococcus aureus ATCC 25923 assessed as zone of inhibition at 30 ug after 18 hrs by disk diffusion method. The class given is functional. As to conditions: ATCC 25923, 18 h, read-out: DIZ. The essentials: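 Disks 6 mm in diameter; a 6 mm zone means no growth inhibition. The diameters of complete-inhibition zones are averaged over at least three independent experiments and reported with standard errors.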
Background: A growth-free zone around the sample is the usual read-out of agar diffusion tests.

The test system of experiment [2] is Staphylococcus aureus. As to the kind of experiment: Antibacterial activity against methicillin-resistant Staphylococcus aureus USA300 SF8300 assessed as zone of inhibition at 30 ug after 18 hrs by disk diffusion method. The class given is functional. As to conditions: USA300 SF8300, 18 h, read-out: DIZ. The essentials:
(§1)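 Disk diffusion on 6 mm paper disks, with methicillin-susceptible S. aureus ATCC 25923 as the control strain alongside MRSA USA300 SF8300. The read-out is the diameter of the complete inhibition zone, averaged over at least three independent experiments and reported with standard errors. A 6 mm zone means no growth inhibition.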

For a further experiment, the system named is A549. As to the kind of experiment: Cytotoxicity against human A549 cells assessed as reduction in cell viability after 24 to 48 hrs by Presto Blue assay. The experiment is classed as cell-based.
Experiment [3] relates to Staphylococcus aureus. As to the kind of experiment: Antibacterial activity against methicillin-susceptible Staphylococcus aureus ATCC 29213 assessed as growth inhibition after 18 to 20 hrs by microdilution assay. The experiment is classed as functional. An outline of the steps:
(§2)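 Broth microdilution gives both MIC and MBC. Each compound is serially 2-fold diluted starting from its stock concentration.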

The test system of experiment [4] is Staphylococcus aureus. In words: Bactericidal activity against methicillin-resistant Staphylococcus aureus USA300 SF8300 after 18 to 20 hrs. The class given is functional. An outline of the steps: (§3)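 Broth microdilution to find MIC and MBC against MRSA USA300 SF8300. Each compound was serially 2-fold diluted starting from its stock concentration.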
Experiment [5] concerns Staphylococcus aureus. As to the kind of experiment: Antibacterial activity against methicillin-resistant Staphylococcus aureus USA300 SF8300 assessed as growth inhibition after 18 to 20 hrs by microdilution assay. The experiment is classed as functional. An outline of the steps:
as §3
(In general: Dilution methods test growth across graded concentrations, often in twofold steps.)

The test system of experiment [6] is Staphylococcus aureus. In words: Bactericidal activity against methicillin-susceptible Staphylococcus aureus ATCC 29213 after 18 to 20 hrs. The class given is functional. An outline of the steps: as §2
The next experiment concerns HEK293. As to the kind of experiment: Cytotoxicity against human HEK293 cells assessed as reduction in cell viability after 24 to 48 hrs by […] assay.
Experiment [7] deals with Staphylococcus aureus. As to the kind of experiment: Antibacterial activity against methicillin-resistant Staphylococcus aureus USA300 SF8300 assessed as zone of inhibition at 1 ug after 18 hrs by disk diffusion method. The experiment is classed as functional. As to conditions: USA300 SF8300, 18 h, read-out: DIZ. The essentials: as §1
Experiment [8] has as its system Staphylococcus aureus. In words: Antibacterial activity against methicillin-susceptible Staphylococcus aureus ATCC 25923 assessed as zone of inhibition at 1 ug after 18 hrs by disk diffusion method. The class given is functional. The following applies: ATCC 25923, 18 h, read-out: DIZ. An outline of the steps:
as §1

In the case of `CC(C)=CCc1c2c(c(O)c3c1O[C@@]14C(=C[C@H]5CC1C(C)(C)O[C@]4(C/C=C(/C)C(=O)N[C@@H](CO)C(=O)O)C5=O)C3=O)C=CC(C)(C)O2`, the zone of inhibition at 30 µg/disc was found to be 6.09 mm in the experiment on Staphylococcus aureus [1] and 6.28 mm with Staphylococcus aureus [2].

For `CSCC[C@H](NC(=O)/C(C)=C\C[C@]12OC(C)(C)C3C[C@H](C=C4C(=O)c5c(O)c6c(c(CC=C(C)C)c5O[C@@]431)OC(C)(C)C=C6)C2=O)C(=O)O`, the results for the zone of inhibition at 30 µg/disc in the experiment on Staphylococcus aureus [1] and with Staphylococcus aureus [2] were 7.09 mm and 9.53 mm, respectively.

In the case of `CC(C)=CCc1c2c(c(O)c3c1O[C@@]14C(=C[C@H]5CC1C(C)(C)O[C@]4(C/C=C(/C)C(=O)N1CCC[C@H]1C(=O)O)C5=O)C3=O)C=CC(C)(C)O2`, in the experiment on A549, the IC50 is 21.1 µM. Further, the values for the MIC in the experiment with Staphylococcus aureus [3] and with Staphylococcus aureus [5] were 50 µM (≈ 32.9 µg/mL) and 100 µM (≈ 65.8 µg/mL), respectively. Besides, the MBC in the experiment with Staphylococcus aureus [4] was above 100 µM; against Staphylococcus aureus [6], 100 µM (≈ 65.8 µg/mL). The values for the zone of inhibition at 30 µg/disc in the experiment on Staphylococcus aureus [1] and with Staphylococcus aureus [2] were 13.1 mm and 15.9 mm, respectively.

With `COC(=O)/C(C)=C\C[C@]12OC(C)(C)C3C[C@H](C=C4C(=O)c5c(O)c6c(c(CC=C(C)C)c5O[C@@]431)OC(C)(C)C=C6)C2=O`, the zone of inhibition at 30 µg/disc in the experiment on Staphylococcus aureus [1] and in the experiment with Staphylococcus aureus [2] was 6 mm in each case.

As to `CC(C)=CCc1c2c(c(O)c3c1O[C@@]14C(=C[C@H]5CC1C(C)(C)O[C@]4(C/C=C(/C)C(=O)N[C@@H](CCC(=O)NC(c1ccccc1)(c1ccccc1)c1ccccc1)C(=O)O)C5=O)C3=O)C=CC(C)(C)O2`, the figures for the zone of inhibition at 30 µg/disc in the experiment with Staphylococcus aureus [1] and in the experiment on Staphylococcus aureus [2] were 6.89 mm and 8.21 mm, respectively.

As to `CC(C)=CCc1c2c(c(O)c3c1O[C@@]14C(=C[C@H]5CC1C(C)(C)O[C@]4(CC=C(C)C)C5=O)C3=O)C=CC(C)(C)O2`, the half-maximal inhibitory concentration (IC50) in the experiment on A549 worked out at 1.42 µM; in the experiment on HEK293, 0.81 µM. The zone of inhibition at 30 µg/disc in the experiment on Staphylococcus aureus [1] and in the experiment with Staphylococcus aureus [2] was 6 mm each time.

As to `Cc1onc(-c2ccccc2)c1C(=O)N[C@@H]1C(=O)N2[C@@H]1SC(C)(C)[C@@H]2C(=O)O` [OXACILLIN], the zone of inhibition at 1 µg/disc with Staphylococcus aureus [7] was determined as 6 mm; in the experiment with Staphylococcus aureus [8], 28.9 mm. For the same compound, the MIC was 0.62 µM (≈ 0.249 µg/mL) in the experiment with Staphylococcus aureus [3] and above 19.9 µM in the experiment with Staphylococcus aureus [5]. For the same compound, the MBC with Staphylococcus aureus [4] was above 19.9 µM; in the experiment with Staphylococcus aureus [6], 1.25 µM (≈ 0.502 µg/mL).

Take `CC(C)=CCc1c(O)cc(O)c2c1OC13C(=CC4CC1C(C)(C)O[C@]3(CC=C(C)C)C4=O)C2=O`: the MIC was 200 µM (≈ 92.9 µg/mL) in the experiment on Staphylococcus aureus [3] and above 400 µM with Staphylococcus aureus [5]. The minimum bactericidal concentration (MBC) against Staphylococcus aureus [4] was above 400 µM; with Staphylococcus aureus [6], 200 µM (≈ 92.9 µg/mL). Besides, the results for the zone of inhibition at 30 µg/disc in the experiment with Staphylococcus aureus [1] and with Staphylococcus aureus [2] were 7.86 mm and 7.97 mm, respectively.

As for `CC(C)=CCC/C(C)=C/Cc1c(O)c(CC=C(C)C)c2c(c1O)C(=O)C1=C[C@H]3CC4C(C)(C)O[C@](CC=C(C)C)(C3=O)[C@]14O2`, the zone of inhibition at 30 µg/disc in the experiment with Staphylococcus aureus [1] and with Staphylococcus aureus [2] was 6 mm in each case.

Regarding `CC[C@H](C)[C@H](NC(=O)/C(C)=C\C[C@]12OC(C)(C)C3C[C@H](C=C4C(=O)c5c(O)c6c(c(CC=C(C)C)c5O[C@@]431)OC(C)(C)C=C6)C2=O)C(=O)O`, in the experiment on A549, the IC50 stood at 24.5 µM. In addition, the MIC in the experiment with Staphylococcus aureus [3] and in the experiment on Staphylococcus aureus [5] was 25 µM (≈ 16.8 µg/mL) each time. Besides, the MBC in the experiment with Staphylococcus aureus [4] came out at 50 µM (≈ 33.7 µg/mL); in the experiment with Staphylococcus aureus [6], 25 µM (≈ 16.8 µg/mL). Further, the zone of inhibition at 30 µg/disc in the experiment on Staphylococcus aureus [1] worked out at 15.9 mm; in the experiment with Staphylococcus aureus [2], 19.4 mm.
